Series [1] deals with PANC-1. Description: Antiausteritic activity against human PANC1 cells in nutrient-deprived medium measured after 24 hrs by WST8 assay. Type of series: functional. A digest of the protocol: (§1)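 Cells kept in DMEM with 10% FBS at 37 °C, 5% CO2. Seeded at 1.5 × 10^4 cells/well in DMEM for 24 h, washed twice with PBS, then exposed 24 h to serially diluted samples in DMEM or nutrient-deprived medium (NDM). Viability by WST-8 (3 h, A450) from three-well means. PC50 is the concentration killing 50% of cells in NDM without toxicity in DMEM.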
A general note: Tetrazolium dyes change colour on reduction, which living cells bring about.

In series [2] the test system is MIA PaCa-2. Description: Antiausteritic activity against human MIAPaCa2 cells in nutrient-deprived medium measured after 24 hrs by WST8 assay. Type of series: functional. A digest of the protocol:
as §1

Series [3] has as its system PSN1. The experiment in a line: Antiausteritic activity against human PSN1 cells in nutrient-deprived medium measured after 24 hrs by WST8 assay. In kind it is functional. A digest of the protocol:
as §1

Series [4] relates to PANC-1. Description: Cytotoxicity against human PANC1 cells in DMEM measured after 24 hrs by WST8 assay. Type of series: cell-based. Conditions: panc-1, 24 h. The essentials: as §1
Series [5] concerns MIA PaCa-2. The experiment in a line: Cytotoxicity against human MIAPaCa2 cells in DMEM measured after 24 hrs by WST8 assay. As to conditions: mia paca-2, 24 h. Type of series: cell-based. The essentials: as §1
For series [6], the system named is PSN1. Description: Cytotoxicity against human PSN1 cells in DMEM measured after 24 hrs by WST8 assay. Type of series: cell-based. Conditions: psn1, 24 h. The essentials:
as §1

Series [7] relates to PANC-1. Description: Antiausteritic activity against human PANC1 cells in nutrient deprived medium assessed as induction of morphological changes at 6.25 to 25 uM after 24 hrs by ethidium bromide/acridine orange staining based microscopic method. Type of series: functional, cell-based. The essentials: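 PANC-1 (2 × 10^5) seeded in 30 mm dishes overnight, washed twice with PBS, treated in NDM for 24 h in humidified CO2 incubator. Acridine orange/ethidium bromide double stain, 15 min in the dark. Fluorescence (red/green) and phase-contrast imaging at 20× objective.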

The subject of series [8] is PANC-1. The experiment in a line: Antiausteritic activity against human PANC1 cells in nutrient deprived medium assessed as cell death at 25 uM after 24 hrs by ethidium bromide/acridine orange staining based microscopic method relative to control. In kind it is functional. A digest of the protocol:
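PANC-1 cells seeded at 2 × 10^5 per 30 mm dish, attached overnight, PBS-washed twice, then exposed to compound in nutrient-deprived medium (NDM) for 24 h in humidified CO2 incubator. Acridine orange/ethidium bromide double stain added 15 min in dark; fluorescence (red/green) and phase-contrast images taken at 20× objective; red-fluorescing, morphologically altered cells scored as dead.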

For series [9], the system named is PANC-1. The experiment in a line: Antiausteritic activity against human PANC1 cells in nutrient deprived medium assessed as cell shrinkage at 10 uM measured every 10 mins […] by phase contrast microscopic method. Type of series: functional, cell-based. The essentials:
(§2)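 PANC-1 (2 × 10^5) attached overnight in complete medium, washed twice with PBS, treated with 10 μM in NDM. Held in a stage-top incubator at 37 °C, 5% CO2. Phase-contrast images taken every 10 min for 24 h.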

For series [10], the system named is PANC-1. Description: Antiausteritic activity against human PANC1 cells in nutrient deprived medium assessed as plasma blebbing at 10 uM measured every 10 mins […] by phase contrast microscopic method. Type of series: functional, cell-based. The essentials: as §2
In series [11] the test system is PANC-1. The experiment in a line: Antiausteritic activity against human PANC1 cells in nutrient deprived medium assessed as cell death at 10 uM measured every 10 mins for 24 hrs by phase contrast microscopic method. In kind it is functional, cell-based. The essentials: as §2
The subject of series [12] is PANC-1. Description: Antimigratory activity in human PANC1 cells in DMEM assessed as cell migration at 10 uM after 24 hrs by wound healing assay (reference value: 95%). Type of series: functional.
Series [13] relates to PANC-1. The experiment in a line: Inhibition of colony formation in human PANC1 cells in DMEM at 12.5 uM after 10 days by crystal violet staining based assay. In kind it is functional, cell-based. A digest of the protocol: (§3)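 PANC-1 at 500 cells/well in DMEM, attached 24 h at 37 °C, 5% CO2. Treated with 12.5 or 25 μM in DMEM and grown 10 days. Cells washed with PBS, fixed with 4% formaldehyde, stained 15 min with crystal violet. Colony area measured; three replicates.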

Series [14] deals with PANC-1. The experiment in a line: Inhibition of colony formation in human PANC1 cells in DMEM at 25 uM after 10 days by crystal violet staining based assay relative to control. Conditions: PANC-1, 240 h. Type of series: functional. The essentials:
as §3

Series [15] deals with PANC-1. The experiment in a line: Reduction in total AKT expression in human PANC1 cells in nutrient deprived medium at up to 5 uM measured within 6 hrs by Western blot analysis. In kind it is functional, cell-based. A digest of the protocol: (§4)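 PANC-1 cells treated in nutrient-deprived medium. Proteins resolved by SDS-PAGE and transferred to PVDF. Membranes blocked, washed in PBS with 0.1% Tween 20, and incubated overnight with primary antibodies against p-Akt, Akt, p-mTOR and mTOR. GAPDH served as loading control.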
Background: In western blotting, separated proteins are transferred to a membrane and probed.

The species named for a further series is Homo sapiens. Description: Inhibition of AKT/mTOR signaling in human PANC1 cells in nutrient deprived medium assessed as effect on mTOR phosphorylation up to 5 uM measured within 6 hrs by Western blot analysis. In kind it is cell-based. The essentials:
as §4

The subject of series [16] is PANC-1. Description: Antiausteritic activity against human PANC1 cells in nutrient deprived medium assessed as disintegration of cell organelles at 10 uM measured every 10 mins for 24 hrs by phase contrast microscopic method. Type of series: functional, cell-based. The essentials:
as §2

Each structure is given as a SMILES string. Calls of active or inactive are those of the source. No cut-off for these calls is given here. Where only a bound is given, the exact number is not on record here.

Turning to `C/C(=C\COc1c2ccoc2cc2oc(=O)ccc12)CC[C@@H](O)C(C)(C)O`, the results for the PC50 in the series on PANC-1 [1], in the series on MIA PaCa-2 [2] and in the series on PSN1 [3] were 76.5 µM, 49.4 µM and 76.1 µM, respectively. The Activity entry with PANC-1 [4], with MIA PaCa-2 [5] and in the series on PSN1 [6] was “Non-Toxic” throughout.
Turning to `COC(C)(C)[C@H](O)COc1c2ccoc2cc2oc(=O)ccc12`, the PC50 with PANC-1 [1] amounted to 89.6 µM; in the series with MIA PaCa-2 [2] it was 87 µM; with PSN1 [3], 89.7 µM. The Activity entry with PANC-1 [4], with MIA PaCa-2 [5] and in the series with PSN1 [6] was “Non-Toxic” each time.
`COC(C)(C)[C@H](O)CC/C(C)=C/COc1c2ccoc2cc2oc(=O)ccc12`: the PC50 was 37.8 µM with PANC-1 [1], 37.1 µM in the series on MIA PaCa-2 [2] and 37.8 µM in the series with PSN1 [3]. Further, the Activity entry in the series on PANC-1 [4], with MIA PaCa-2 [5] and with PSN1 [6] was “Non-Toxic” throughout.
As to `C=C(C)[C@@H](O)COc1c2ccoc2cc2oc(=O)ccc12`, the values for the PC50 with PANC-1 [1], in the series with MIA PaCa-2 [2] and in the series with PSN1 [3] were 86.6 µM, more than 100 µM and more than 100 µM, respectively. Further, the Activity entry with PANC-1 [4], in the series with MIA PaCa-2 [5] and with PSN1 [6] was “Non-Toxic” in each case.
Consider `CO[C@@H](COc1c2ccoc2cc2oc(=O)ccc12)C(C)(C)O`, for which the PC50 stood at 18.8 µM in the series with PANC-1 [1], 51.1 µM in the series on MIA PaCa-2 [2] and 40.6 µM in the series with PSN1 [3]. Besides, the Activity entry in the series on PANC-1 [4], in the series with MIA PaCa-2 [5] and in the series with PSN1 [6] was “Non-Toxic” each time.
Regarding `COc1cc(C[C@H]2C(=O)OC[C@@H]2Cc2ccc(OC)c(OC)c2)ccc1O` [ARCTIGENIN], the values for the PC50 in the series on PANC-1 [1], in the series with MIA PaCa-2 [2] and in the series with PSN1 [3] were 0.7 µM, 1.9 µM and 0.7 µM, respectively.
One may read the inhibition as the drop in the measured response relative to a control, in per cent. On to `CC(C)=CCC/C(C)=C/COc1c2ccoc2cc2oc(=O)ccc12` [BERGAMOTTIN], for which the Activity result in the series with PANC-1 [1] was “Dose-dependent effect”; with MIA PaCa-2 [2] it was “Dose-dependent effect”; with PSN1 [3] it was “Dose-dependent effect”; in the series with PANC-1 [4], “Non-Toxic”; with MIA PaCa-2 [5], “Non-Toxic”; with PSN1 [6], “Non-Toxic”. Moreover, the values for the Activity with PANC-1 [8] and in the series on PANC-1 [12] were 100% and 30%, respectively. For the same compound, the PC50 in the series with PANC-1 [1] was 4.6 µM; in the series on MIA PaCa-2 [2], 2.2 µM; in the series with PSN1 [3] it was 9.4 µM. The result in the series with PANC-1 [7], in the series on PANC-1 [9], with PANC-1 [10], in the series with PANC-1 [11], in the series with PANC-1 [15] and in the series on PANC-1 [16] was Active. For the same compound, the inhibition result in the series with PANC-1 [13] and in the series filed under Homo sapiens was “Active” in each case. In the series with PANC-1 [14], this compound gave an inhibition at 25 µM of 100%.
`CC(C)=CCOc1c2ccoc2cc2oc(=O)ccc12` [ISOIMPERATORIN]: the PC50 turned out to be 41.2 µM in the series on PANC-1 [1], 37.2 µM in the series on MIA PaCa-2 [2] and 41.7 µM in the series with PSN1 [3]. The Activity entry in the series on PANC-1 [4], with MIA PaCa-2 [5] and with PSN1 [6] was “Non-Toxic” in each case.
As to `CC(C)(O)[C@H](O)COc1c2ccoc2cc2oc(=O)ccc12` [OXYPEUCEDANIN HYDRATE], the PC50 came to 41.2 µM in the series with PANC-1 [1], 79.4 µM in the series on MIA PaCa-2 [2] and 89.7 µM in the series on PSN1 [3]. In addition, the Activity entry with PANC-1 [4], in the series on MIA PaCa-2 [5] and in the series on PSN1 [6] was “Non-Toxic” each time.
For the compound `CC1(C)O[C@H]1COc1c2ccoc2cc2oc(=O)ccc12` [OXYPEUCEDANIN], the PC50 in the series with PANC-1 [1] came out at 76.5 µM; in the series with MIA PaCa-2 [2] it was 38 µM; in the series with PSN1 [3], 74.6 µM. The Activity entry with PANC-1 [4], with MIA PaCa-2 [5] and in the series on PSN1 [6] was “Non-Toxic” each time.
With `O=c1ccc2ccc(O)cc2o1` [UMBELLIFERONE], the PC50 in the series with PANC-1 [1], with MIA PaCa-2 [2] and in the series on PSN1 [3] was more than 100 µM throughout. The Activity result with PANC-1 [4], with MIA PaCa-2 [5] and in the series on PSN1 [6] was “Non-Toxic” in each case.

The record behind these values is ChEMBL document CHEMBL4196136, “Chemical Constituents of Thai Citrus hystrix and Their Antiausterity Activity against the PANC-1 Human Pancreatic Cancer Cell Line” (J Nat Prod, 2018).
